This note sets out measurements from ChEMBL document CHEMBL4765360, “Design, synthesis and biological evaluation of novel potent STAT3 inhibitors based on BBI608 for cancer therapy” (Eur J Med Chem, 2020).

The subject of test [1] is MDA-MB-231. Description: Antiproliferative activity against human MDA-MB-231 cells overexpressing STAT3 assessed as reduction in cell growth incubated for 48 hrs by CCK-8 assay. Type of test: functional, cell-based. The conditions noted are these: MDA-MB-231, 48 h. The method, boiled down:
(§1)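 Cells seeded at 5000-7000/well and allowed to settle for 8 h at 37 °C, 5% CO2. Graded compound concentrations were then added in triplicate (DMSO <0.1%) for 48 h. Medium was replaced with 10% CCK-8 for 4 h (MDA-MB-231, MDA-MB-468) or 1 h (HepG2), and A450 was read. IC50 is mean ± SD of at least three independent experiments. HepG2 was grown in high-glucose DMEM with 10% FBS.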

The test system of the next test is HepG2. Description: Antiproliferative activity against human HepG2 cells overexpressed STAT3 assessed as reduction in cell growth incubated for 48 hrs by CCK-8 assay. Type of test: functional, cell-based. The conditions noted are these: HepG2, 48 h. The method in brief:
as §1
On the technique in general: Formazan colour is commonly taken as a measure of viable cells.

The test system of a further test is MDA-MB-468. Briefly: Antiproliferative activity against human MDA-MB-468 cells overexpressing STAT3 assessed as reduction in cell growth incubated for 48 hrs by CCK-8 assay. The following applies: MDA-MB-468, 48 h. It is filed as functional, cell-based. The method, boiled down: as §1
Test [2] has as its target T1, Signal transducer and activator of transcription 3 (Homo sapiens, UniProt P40763). Description: Displacement of 5-FAM-GpYLPQTV-NH2 from His-tagged STAT3 (unknown origin) (127 to 722 residues) incubated for 30 mins followed by fluorescent peptide probe addition and measured after 1 hr by fluorescence polarization based competition binding assay. (In general: Fluorescence polarisation rises when a labelled molecule tumbles more slowly, as on binding a larger partner.)

Test [3] addresses T1, Signal transducer and activator of transcription 3. Description: Inhibition of STAT3 in human MDA-MB-231 cells assessed as reduction in STAT3 Y705 phosphorylation incubated for 24 hrs by Western blot analysis. Type of test: cell-based. The following applies: dose 0.75-3 µM. The method in brief:
(§2)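 MDA-MB-231 cells treated with a range of concentrations for 24 h. RIPA lysates with PMSF, 40 µg protein/lane, on 10% SDS-PAGE, then PVDF. Blocked in 5% milk/TBST for 2 h. Primary antibodies to STAT3, p-STAT3(Y705), STAT1, p-STAT1(Y701), c-Myc and Cyclin D1 overnight at 4 °C; GAPDH as loading control. HRP secondary for 1 h; ECL detection.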
(A western blot detects proteins with antibodies after separation by electrophoresis.)

The test system of test [4] is MDA-MB-231. Briefly: Effect on STAT3 expression in human MDA-MB-231 cells at 0.75 to 3 uM incubated for 24 hrs by Western blot analysis. Type of test: functional, cell-based. The conditions noted are these: dose 0.75-3 µM. The method, boiled down: as §2
Test [5] concerns the target T1, Signal transducer and activator of transcription 3. Briefly: Inhibition of STAT3 in human MDA-MB-231 cells assessed as reduction in c-myc expression incubated for 24 hrs by Western blot analysis. It is filed as cell-based. The following applies: dose 0.75-3 µM. The method in brief: as §2
The target is the same in test [6]. Description: Inhibition of STAT3 in human MDA-MB-231 cells assessed as reduction in Cyclin D1 expression incubated for 24 hrs by Western blot analysis. Type of test: cell-based. The conditions noted are these: dose 0.75-3 µM. The method in brief: as §2
Test [7] has as its target T2, Signal transducer and activator of transcription 1-alpha/beta (Homo sapiens) (UniProt P42224).
T2 sequence (whole entry): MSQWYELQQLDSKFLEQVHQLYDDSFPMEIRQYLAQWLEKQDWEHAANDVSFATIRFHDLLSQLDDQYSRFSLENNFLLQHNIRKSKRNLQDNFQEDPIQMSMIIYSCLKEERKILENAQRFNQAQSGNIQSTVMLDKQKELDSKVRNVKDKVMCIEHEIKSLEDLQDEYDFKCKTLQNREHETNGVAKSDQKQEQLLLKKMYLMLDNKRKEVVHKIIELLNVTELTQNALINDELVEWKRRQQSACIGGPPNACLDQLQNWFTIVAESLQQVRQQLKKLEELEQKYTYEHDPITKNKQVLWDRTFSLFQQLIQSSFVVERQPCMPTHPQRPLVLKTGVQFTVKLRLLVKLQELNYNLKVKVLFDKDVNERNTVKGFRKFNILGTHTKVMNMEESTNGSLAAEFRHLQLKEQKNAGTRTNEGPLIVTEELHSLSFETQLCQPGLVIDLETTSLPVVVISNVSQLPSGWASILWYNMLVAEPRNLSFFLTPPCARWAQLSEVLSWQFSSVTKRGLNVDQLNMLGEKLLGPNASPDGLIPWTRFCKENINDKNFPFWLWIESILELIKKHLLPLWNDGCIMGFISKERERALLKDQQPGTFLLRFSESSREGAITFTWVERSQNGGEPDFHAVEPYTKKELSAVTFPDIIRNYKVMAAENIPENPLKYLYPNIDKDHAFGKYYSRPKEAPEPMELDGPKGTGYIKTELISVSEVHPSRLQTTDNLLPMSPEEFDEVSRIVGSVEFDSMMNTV
Description: Inhibition of STAT1 in human MDA-MB-231 cells assessed as reduction in STAT1 Y701 phosphorylation at 0.75 to 3 uM incubated for 24 hrs by Western blot analysis. The following applies: dose 0.75-3 µM. It is filed as cell-based. The method, boiled down: as §2

Test [8] has as its system MDA-MB-231. Briefly: Effect on STAT1 expression in human MDA-MB-231 cells at 0.75 to 3 uM incubated for 24 hrs by Western blot analysis. It is filed as functional, cell-based. The conditions noted are these: dose 0.75-3 µM. The method, boiled down:
as §2

Each structure is given as a SMILES string. Calls of active or inactive are those of the source. The rule behind the calls is not given here.

T1 sequence (P40763 whole entry, the tested form may be a part): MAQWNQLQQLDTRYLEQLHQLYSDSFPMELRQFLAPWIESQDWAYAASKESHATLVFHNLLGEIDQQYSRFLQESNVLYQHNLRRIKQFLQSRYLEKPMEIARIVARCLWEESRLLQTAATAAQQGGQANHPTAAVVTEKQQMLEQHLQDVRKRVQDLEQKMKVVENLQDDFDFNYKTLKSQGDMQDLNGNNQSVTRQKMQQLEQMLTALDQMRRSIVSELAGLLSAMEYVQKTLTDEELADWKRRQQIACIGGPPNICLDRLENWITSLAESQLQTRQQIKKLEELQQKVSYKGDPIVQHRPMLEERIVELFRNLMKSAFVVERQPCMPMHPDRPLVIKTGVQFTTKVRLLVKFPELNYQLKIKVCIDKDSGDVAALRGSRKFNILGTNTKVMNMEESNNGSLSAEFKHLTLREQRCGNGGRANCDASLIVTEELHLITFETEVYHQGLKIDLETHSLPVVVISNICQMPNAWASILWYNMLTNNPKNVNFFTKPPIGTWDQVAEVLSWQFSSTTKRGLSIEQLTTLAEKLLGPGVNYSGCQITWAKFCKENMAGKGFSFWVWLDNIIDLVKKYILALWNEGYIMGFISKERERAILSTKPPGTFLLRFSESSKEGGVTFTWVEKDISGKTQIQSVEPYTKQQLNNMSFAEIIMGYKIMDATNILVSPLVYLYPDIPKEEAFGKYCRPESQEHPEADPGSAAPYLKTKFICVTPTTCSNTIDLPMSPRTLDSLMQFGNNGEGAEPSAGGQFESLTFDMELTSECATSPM

Regarding `CC(=O)c1cc2c(o1)C(=O)c1ccccc1C2=O` [NAPABUCASIN], the IC50 – broadly, the concentration at which inhibition is half-maximal – in the test with MDA-MB-231 [1] came to 700 nM; in the test with HepG2 it was 0.84 µM.
Consider `CC(=O)c1cc2c(o1)C(=O)C(Nc1cccc(C)c1)=CC2=O`, for which the IC50 was found to be 2620 nM with MDA-MB-231 [1], 4540 nM in the test on MDA-MB-468 and 5.5 µM in the test with HepG2.
For `CC(=O)c1cc2c(o1)C(=O)C(Nc1ccccc1C)=CC2=O`, the IC50 with MDA-MB-231 [1] is 560 nM; in the test with MDA-MB-468 it was 730 nM; with HepG2, 1.21 µM; in test [2], 5.55 µM. For the same compound, the inhibition entry in test [2] (time 1.5 hrs), in [3], in test [5] and in test [6] was “Dose-dependent effect” in each case. Moreover, the result with MDA-MB-231 [4] and with MDA-MB-231 [8] was inactive. The inhibition result in test [7] is “inactive”.
For the compound `CC(=O)c1cc2c(o1)C(=O)C(Nc1ccc(OC(C)C)cc1)=CC2=O`, the IC50 was 1110 nM in the test with MDA-MB-231 [1], 1180 nM in the test on MDA-MB-468 and 1.04 µM with HepG2.
For `CC(=O)c1cc2c(o1)C(=O)C(NC1CCOCC1)=CC2=O` the same measures were 2070 nM, 3230 nM and 6.8 µM.
For `CC(=O)c1cc2c(o1)C(=O)C(Nc1ccccc1F)=CC2=O` the same measures were 2340 nM, 2000 nM and 2.55 µM.
Consider `CC(=O)c1cc2c(o1)C(=O)C(NC1CCC1)=CC2=O`, for which the IC50 in the test with MDA-MB-231 [1] turned out to be 4870 nM; with MDA-MB-468 it was 8840 nM; with HepG2 it was 6.75 µM.
For `COc1cc(C)c(NC2=CC(=O)c3cc(C(C)=O)oc3C2=O)c(C)c1` the same measures were 670 nM, 1530 nM and 2.01 µM.
On to `CC(=O)c1cc2c(o1)C(=O)C(NC1CC1)=CC2=O`, for which the IC50 was found to be 940 nM in the test with MDA-MB-231 [1], 1970 nM with MDA-MB-468 and 1.83 µM with HepG2.
On the same counts, the results for `CC(=O)c1cc2c(o1)C(=O)C(NC1CCCCC1)=CC2=O` are 2880 nM, 4130 nM and 6.55 µM.
Regarding `CC(=O)c1cc2c(o1)C(=O)C(NC1CCCC1)=CC2=O`, the IC50 with MDA-MB-231 [1] stood at 1230 nM; in the test with MDA-MB-468, 2470 nM; in the test on HepG2 it was 7.17 µM.
For `CC(=O)c1cc2c(o1)C(=O)C(Nc1cccc(F)c1)=CC2=O` the same measures were 3500 nM, 2500 nM and 5.34 µM.
For `CC(=O)c1cc2c(o1)C(=O)C(Nc1ccc(C(F)(F)F)cc1)=CC2=O` the same measures were 3700 nM, 2270 nM and 6.17 µM.
`COc1ccc(NC2=CC(=O)c3cc(C(C)=O)oc3C2=O)c(C)c1`: the results for the IC50 with MDA-MB-231 [1], in the test on MDA-MB-468 and with HepG2 were 2460 nM, 2920 nM and 5.9 µM, respectively.
For `CC(=O)c1cc2c(o1)C(=O)C(Nc1ccc(C)c(C)c1)=CC2=O` the same measures were 2540 nM, 1850 nM and 8.12 µM.
On the same counts, the results for `COc1ccccc1NC1=CC(=O)c2cc(C(C)=O)oc2C1=O` are 920 nM, 1050 nM and 2.41 µM.
For `CC(=O)c1cc2c(o1)C(=O)C(Nc1ccc(N(C)C)cc1)=CC2=O` the same measures were 1530 nM, 1830 nM and 1.51 µM.
Regarding `CC(=O)c1cc2c(o1)C(=O)C(Nc1ccccc1)=CC2=O`, the IC50 came out at 1140 nM with MDA-MB-231 [1], 1030 nM in the test on MDA-MB-468 and 1.54 µM in the test with HepG2.
Regarding `CCc1ccccc1NC1=CC(=O)c2cc(C(C)=O)oc2C1=O`, the IC50 in the test on MDA-MB-231 [1] came out at 2000 nM; in the test on MDA-MB-468 it was 2460 nM; in the test with HepG2, 3.38 µM.
On to `O=[N+]([O-])c1ccc2c(c1)S(=O)(=O)C=C2`, for which the IC50 turned out to be 2640 nM in the test with MDA-MB-231 [1] and 1920 nM in the test on MDA-MB-468.
Consider `CC(=O)c1cc2c(o1)C(=O)C(Nc1cc(C)cc(F)c1)=CC2=O`, for which the IC50 turned out to be 2620 nM in the test with MDA-MB-231 [1], 2110 nM in the test on MDA-MB-468 and 5.66 µM in the test on HepG2.
As for `CC(=O)c1cc2c(o1)C(=O)C(Nc1ccccc1C(F)(F)F)=CC2=O`, the half-inhibitory concentration (IC50) with MDA-MB-231 [1] came to 3120 nM; in the test with MDA-MB-468, 1750 nM; in the test with HepG2 it was 4.04 µM.
Regarding `COc1cccc(NC2=CC(=O)c3cc(C(C)=O)oc3C2=O)c1`, the IC50 was 1480 nM in the test with MDA-MB-231 [1], 1550 nM with MDA-MB-468 and 2.36 µM in the test with HepG2.
For `CC(=O)c1cc2c(o1)C(=O)C(Nc1cccc(C(F)(F)F)c1)=CC2=O` the same measures were 1510 nM, 1160 nM and 1.99 µM.
For the compound `CC(=O)c1cc2c(o1)C(=O)C(Nc1ccc(C)cc1)=CC2=O`, the IC50 came to 900 nM with MDA-MB-231 [1], 3120 nM with MDA-MB-468 and 1.85 µM in the test on HepG2.
On the same counts, the results for `CC(=O)c1cc2c(o1)C(=O)C(Nc1ccc(F)cc1)=CC2=O` are 3210 nM, 7770 nM and 8.01 µM.
On to `CC(=O)c1cc2c(o1)C(=O)C(Nc1c(C)cccc1C)=CC2=O`, for which the results for the IC50 with MDA-MB-231 [1], in the test with MDA-MB-468 and with HepG2 were 1880 nM, 3300 nM and 8.03 µM, respectively.
